Tested on: HeLa
Experiment: Cytotoxicity against human HeLa cells by MTT assay
Type: functional, cell-based
Method in brief: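 HeLa human cervical cancer cells were tested by MTT viability assay, following a previously published protocol. Doxorubicin was run as the reference cytotoxic control. Values are reported as IC50 in µM.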

Question: `COc1cc(O)c(C(=O)/C=C/c2ccccc2)c2c1C[C@H](O)[C@@H](c1cc(O)cc(O)c1)O2` was tested. Which IC50 did it give?
Answer: 7.3 µM

Question: How did the IC50 turn out when `COc1cc(-c2oc3cc(O)cc(O)c3c(=O)c2O)ccc1O` [ISORHAMNETIN] was run?
Answer: ≥ 10 µM

Question: For `O=c1c(O)c(-c2ccccc2)oc2cc(O)cc(O)c12` [GALANGIN], which IC50 is on record?
Answer: ≥ 10 µM

Question: With `COc1cc(O)cc2c1C(=O)C(O)C(c1ccccc1)O2` (configuration not stated) as the compound, how does the IC50 read?
Answer: ≥ 10 µM

Question: Which IC50 does the source give for `COc1cc(O)c(C(=O)/C=C/c2ccccc2)c2c1C[C@@H](O)[C@H](c1cc(O)cc(O)c1)O2` here?
Answer: 7.1 µM

Question: With `O=c1c(O)c(-c2ccc(O)c(O)c2)oc2cc(O)cc(O)c12` [QUERCETIN] as the compound, how does the IC50 read?
Answer: ≥ 10 µM

Question: For `O=C1C[C@@H](c2ccccc2)Oc2cc(O)cc(O)c21` [PINOCEMBRIN], which IC50 is on record?
Answer: ≥ 10 µM

Question: Which IC50 does the source give for `O=c1cc(-c2ccccc2)oc2cc(O)cc(O)c12` [CHRYSIN] here?
Answer: ≥ 10 µM

Question: For `COc1cc(O)c2c(=O)c(O)c(-c3ccc(O)c(O)c3)oc2c1` [RHAMNETIN], which IC50 is on record?
Answer: 7.8 µM

Question: Which IC50 does the source give for `COc1cc(C2Oc3c(c(OC)cc(O)c3C(=O)/C=C/c3ccccc3)CC2O)ccc1O` (configuration not stated) here?
Answer: 6.4 µM

Question: How did the IC50 turn out when `O=c1cc(-c2ccc(O)cc2)oc2cc(O)cc(O)c12` [APIGENIN] was run?
Answer: ≥ 10 µM

Question: How did the IC50 turn out when `COc1ccc(/C=C/C(=O)O)cc1O` [ISOFERULIC ACID] was run?
Answer: ≥ 10 µM

From ChEMBL document CHEMBL1151846, “Cytotoxic constituents of chinese propolis” (J Nat Prod, 2009)
